Measurements from ChEMBL document CHEMBL5712087, “Targeting bromodomain-containing protein 4 (BRD4) inhibits MYC expression in colorectal cancer cells” (Neoplasia, 2019).
The source made the active and inactive calls. No cut-off for these calls is given here.

Key:
Format in all cases: cell-based
[1] = biological target: T1, Protein cereblon/Bromodomain-containing protein 4 (Homo sapiens) (UniProt O60885+Q96SW2); assay: PROTAC activity at BRD4/Cereblon in human LS174T cells assessed as decrease in MYC protein expression at […] for 24 hrs by Western blot analysis
T1 sequence (Q96SW2 whole entry, looked up, other chains not shown): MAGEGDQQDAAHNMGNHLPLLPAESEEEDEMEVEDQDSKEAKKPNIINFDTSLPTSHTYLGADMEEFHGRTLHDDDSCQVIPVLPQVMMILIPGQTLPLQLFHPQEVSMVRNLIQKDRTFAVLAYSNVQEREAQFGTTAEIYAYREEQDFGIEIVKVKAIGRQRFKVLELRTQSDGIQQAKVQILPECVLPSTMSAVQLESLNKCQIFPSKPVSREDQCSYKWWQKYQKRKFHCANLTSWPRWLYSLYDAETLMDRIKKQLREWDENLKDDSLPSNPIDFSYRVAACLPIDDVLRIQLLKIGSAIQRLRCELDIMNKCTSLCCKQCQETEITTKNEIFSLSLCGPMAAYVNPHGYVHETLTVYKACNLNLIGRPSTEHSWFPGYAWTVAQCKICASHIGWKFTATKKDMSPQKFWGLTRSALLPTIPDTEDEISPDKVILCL
In short: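 Cells treated 24 h across 1 nM–10 µM range (fibroblasts at 500/1000 nM). Immunoblot: RIPA lysate with 2.5 mmol/l DTT, 15 µg per lane on 10% SDS-PAGE, nitrocellulose, 5% milk block 1 h. BRD4 or MYC primary 1:1,000 overnight at 4 °C, HRP secondary 1:10,000 for 60 min; GAPDH/β-actin loading control; ECL detection.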

[2] = biological target: T1, Protein cereblon/Bromodomain-containing protein 4 (Homo sapiens); assay: PROTAC activity at BRD4/Cereblon in human COLO 320 cells assessed as decrease in MYC protein expression at 5 to 10 uM for 24 hrs by Western blot analysis; conditions: dose 5-10 µM
In short: (§1)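 Eight CRC lines exposed 24 h to PROTAC at 5 or 10 µM (stocks 2 mM in DMSO, diluted in PBS or medium). Lysis in RIPA with protease/phosphatase inhibitors and 2.5 mmol/l DTT; 15 µg protein on 10% SDS-PAGE, semi-dry transfer to nitrocellulose. Anti-BRD4 or anti-MYC at 1:1,000 overnight at 4 °C; GAPDH or β-actin loading control; chemiluminescence.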

[3] = biological target: T1, Protein cereblon/Bromodomain-containing protein 4 (Homo sapiens); assay: PROTAC activity at BRD4/Cereblon in human DLD-1 cells assessed as decrease in BRD4 protein degradation at 5 to 10 uM for 24 hrs by Western blot analysis; conditions: dose 5-10 µM; in short: as §1
[4] = biological target: T1, Protein cereblon/Bromodomain-containing protein 4 (Homo sapiens); assay: PROTAC activity at BRD4/Cereblon in human HCT116 p53-/- cells assessed as decrease in MYC protein expression at 5 to 10 uM for 24 hrs by Western blot analysis; conditions: HCT-116, dose 5-10 µM; in short: as §1
[5] = biological target: T1, Protein cereblon/Bromodomain-containing protein 4 (Homo sapiens); assay: PROTAC activity at BRD4/Cereblon in human HCT116 p53+/+ cells assessed as decrease in BRD4 protein degradation at 5 to 10 uM for 24 hrs by Western blot analysis; conditions: HCT-116, dose 5-10 µM; in short: as §1
[6] = biological target: T1, Protein cereblon/Bromodomain-containing protein 4 (Homo sapiens); assay: PROTAC activity at BRD4/Cereblon in human COLO 320 cells assessed as decrease in BRD4 protein degradation at 5 to 10 uM for 24 hrs by Western blot analysis; conditions: dose 5-10 µM; in short: as §1
[7] = biological target: T1, Protein cereblon/Bromodomain-containing protein 4 (Homo sapiens); assay: PROTAC activity at BRD4/Cereblon in human HT-29 cells assessed as decrease in BRD4 protein degradation at 5 to 10 uM for 24 hrs by Western blot analysis; conditions: dose 5-10 µM; in short: as §1
[8] = biological target: T2, von Hippel-Lindau disease tumor suppressor/Bromodomain-containing protein 4 (Homo sapiens) (UniProt O60885+P40337); assay: PROTAC activity at BRD4/VHL E3 ligase in human LS174T cells assessed as decrease in MYC protein expression at 5 to 10 uM for 24 hrs by Western blot analysis; conditions: dose 5-10 µM
T2 sequence (P40337 whole entry, looked up, other chains not shown): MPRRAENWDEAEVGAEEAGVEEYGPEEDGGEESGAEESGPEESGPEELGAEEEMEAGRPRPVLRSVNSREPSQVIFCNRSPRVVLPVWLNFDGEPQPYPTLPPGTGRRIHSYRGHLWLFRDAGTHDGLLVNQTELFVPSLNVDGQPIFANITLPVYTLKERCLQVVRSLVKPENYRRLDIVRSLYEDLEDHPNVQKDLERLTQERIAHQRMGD
In short: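 Eight CRC lines, including LS174t (RPMI 1640) and SW480 (DMEM/HamsF12), all with 10% FCS, were treated with PROTAC at 5 and 10 µM. BRD4 and MYC proteins were detected by immunoblot (RIPA lysate, 15 µg, 10% gel, primary 1:1,000 overnight at 4 °C), with GAPDH/β-actin as loading control.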

[9] = biological target: T2, von Hippel-Lindau disease tumor suppressor/Bromodomain-containing protein 4 (Homo sapiens); assay: PROTAC activity at BRD4/VHL E3 ligase in human LS174T cells assessed as BRD4 protein degradation at 100 to 500 nM pretreated with proteasome inhibitor MG132 for 4 hrs by Western blot analysis; conditions: dose 100-500 nM
In short: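 LS174t cells were pre-incubated for 4 h with the proteasome inhibitor MG132 (10 mM DMSO stock) before PROTAC addition. BRD4 was then immunoblotted from RIPA lysates (15 µg, 10% SDS-PAGE, nitrocellulose, primary 1:1,000 overnight at 4 °C), with GAPDH/β-actin as loading control.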

[10] = biological target: T2, von Hippel-Lindau disease tumor suppressor/Bromodomain-containing protein 4 (Homo sapiens); assay: PROTAC activity at BRD4/VHL E3 ligase in human LS174T cells assessed as decrease in MYC mRNA level at 100 to 1000 nM for 24 hrs by RT-qPCR analysis; conditions: dose 100-1000 nM
In short: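 LS174t cells were treated for 24 h, then total RNA was Trizol-extracted from 10^6 cells and integrity-checked. 0.7 µg RNA was reverse transcribed and SYBR-type qPCR run for 40 cycles (95 °C 15 s, 60 °C 60 s), with melt-curve control. MYC or BRD4 mRNA was normalised to PPIA and ACTB by the ΔΔCq method. Experiments were run at least three times; mean ± SD.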

[11] = biological target: T2, von Hippel-Lindau disease tumor suppressor/Bromodomain-containing protein 4 (Homo sapiens); assay: PROTAC activity at BRD4/VHL E3 ligase in human fibroblast cells assessed as effect on MYC protein expression at 100 to 250 nM for 24 hrs by Western blot analysis; conditions: dose 100-250 nM
In short: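 Normal human dermal fibroblasts in 10% FCS medium were treated with 100 or 250 nM PROTAC. BRD4 and MYC protein were assessed by western blot (15 µg RIPA lysate, 10% SDS-PAGE, primary 1:1,000 overnight at 4 °C), with GAPDH/β-actin as loading control.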

[12] = biological target: T2, von Hippel-Lindau disease tumor suppressor/Bromodomain-containing protein 4 (Homo sapiens); assay: PROTAC activity at BRD4/VHL E3 ligase in human COLO 320 cells assessed as decrease in BRD4 protein degradation at 5 to 10 uM for 24 hrs by Western blot analysis; conditions: dose 5-10 µM; in short: as §1
[13] = biological target: T2, von Hippel-Lindau disease tumor suppressor/Bromodomain-containing protein 4 (Homo sapiens); assay: PROTAC activity at BRD4/VHL E3 ligase in human LS174T dbet1 resistant cells assessed as MYC protein expression at 500 to 1000 nM for 24 hrs by Western blot analysis; conditions: dose 500-1000 nM
In short: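 Resistant LS174t cells were derived by four months' exposure to rising dBET1 concentrations, with outgrowing cells expanded. Resistant and parental cells were then treated and analysed for BRD4 and MYC protein by western blot (GAPDH/β-actin control) and for MYC mRNA by qPCR normalised to PPIA/ACTB (ΔΔCq).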

[14] = biological target: T2, von Hippel-Lindau disease tumor suppressor/Bromodomain-containing protein 4 (Homo sapiens); assay: PROTAC activity at BRD4/VHL E3 ligase in human HCT116 p53+/+ cells assessed as decrease in BRD4 protein degradation at 5 to 10 uM for 24 hrs by Western blot analysis; conditions: HCT-116, dose 5-10 µM; in short: as §1
[15] = biological target: T2, von Hippel-Lindau disease tumor suppressor/Bromodomain-containing protein 4 (Homo sapiens); assay: PROTAC activity at BRD4/VHL E3 ligase in human HCT116 p53+/+ cells assessed as decrease in MYC protein expression at 5 to 10 uM for 24 hrs by Western blot analysis; conditions: HCT-116, dose 5-10 µM; in short: as §1

Cc1sc2c(c1C)C(c1ccc(Cl)cc1)=N[C@@H](CC(=O)NCCCCNC(=O)COc1cccc3c1C(=O)N(C1CCC(=O)NC1=O)C3=O)c1nnc(C)n1-2 (stereo not given in full)
Activity [1]: Active | Activity [2]: Active | Activity [3]: Active | Activity [4]: Active | Activity [5]: Active | Activity [6]: Active | Activity [7]: Active

Cc1ncsc1-c1ccc(CNC(=O)[C@@H]2C[C@@H](O)CN2C(=O)[C@@H](NC(=O)COCCOCCOCCNC(=O)C[C@@H]2N=C(c3ccc(Cl)cc3)c3c(sc(C)c3C)-n3c(C)nnc32)C(C)(C)C)cc1
Activity [8]: Active | Activity [9]: inactive | Activity [10]: Active | Activity [11]: inactive | Activity [12]: Active | Activity [13]: Active | Activity [14]: Active | Activity [15]: Active
